Activity calls are given as the source filed them. No cut-off for these calls is given here.
Experiments:
[1] = Antioxidant activity assessed as AAPH radical scavenging activity after 3 hrs; assay type: functional
Procedure, shortened: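 Ethyl linoleate (50 mM) oxidized with AAPH (10 mM) in 0.3 M Tween 20/0.05 M phosphate buffer (pH 7.4) micelles; test sample 0.10 mM final (from DMSO stock). Incubation 37 °C, dark, with shaking, 3 h. Aliquot quenched into methanolic trolox; ethyl linoleate hydroperoxide quantified by reverse-phase HPLC at 234 nm from a peak-area calibration equation.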

[2] = system: Radical scavenging activity; test: Antioxidant activity assessed as DPPH radical scavenging activity; assay type: functional
Procedure, shortened: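 Test sample at 20 µM final mixed with DPPH (0.1 mM); stood 0.5 h at 25 °C, then absorbance read at 517 nm. Activity expressed as decrease of absorbance: DPPH blank minus (DPPH + sample) plus sample-only absorbance.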

Row | Compound | Activity [1] | Activity [2]
1 | COc1cc([C@@H]2c3cc(O)c(OC)cc3C[C@H]3COC[C@H]32)ccc1O | Active | Active
2 | COc1cc(C[C@H]2COC[C@@H]2C(=O)c2ccc(O)c(OC)c2)ccc1O | Active | Active
3 | COc1cc(C[C@H]2COC[C@@H]2[C@@H](O)c2ccc(O)c(OC)c2)ccc1O | Active | Active
4 | COc1cc(C(O)[C@H]2COC[C@@H]2[C@@H](O)c2ccc(O)c(OC)c2)ccc1O (single isomer, unassigned) | Active | Active
5 | COc1cc(C[C@H]2COC(=O)[C@@H]2Cc2ccc(O)c(OC)c2)ccc1O | Active | Active
6 | COc1cc(C[C@H]2COC[C@@H]2[C@H](O)c2ccc(O)c(OC)c2)ccc1O | Active | Active
7 | COc1cc([C@@H](O)[C@H]2COC[C@@H]2[C@H](O)c2ccc(O)c(OC)c2)ccc1O | Active | Active
8 | COc1cc(C[C@H]2COC[C@@H]2Cc2ccc(O)c(OC)c2)ccc1O | Active | Active

Source: ChEMBL document CHEMBL1148990, “Effect of benzylic oxygen on the antioxidant activity of phenolic lignans” (J Nat Prod, 2005)
